Results published in the EternaBench riboswitch data.

System: MS2 coat protein
Experiment: apparent Kd, MS2 coat protein; higher = weaker binding; RNA-MaP array; FMN 200 µM where present
Method in brief: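 SNAP-549-labelled MS2 coat protein, doubled from 0.7 or 1.5 nM to 3 µM, was titrated over designs transcribed by stalled E. coli RNA polymerase on Illumina sequencing-chip clusters. Titrations were run without and then with constant ligand in 100 mM Tris-HCl pH 7.5, 80 mM KCl, 4 mM MgCl2, BSA, DTT, yeast tRNA and Tween-20. The apparent Kd is the median of filtered per-cluster fits to green signal normalised to red-channel RNA signal and control-cluster median Fmax.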

[1] = designed as: ON switch for flavin mononucleotide, no ligand
[2] = ligand present: flavin mononucleotide, designed as: ON switch for flavin mononucleotide
[3] = designed as: OFF switch for flavin mononucleotide, no ligand
[4] = ligand present: flavin mononucleotide, designed as: OFF switch for flavin mononucleotide

Sequence | apparent Kd [1] [nM] | apparent Kd [2] [nM] | apparent Kd [3] [nM] | apparent Kd [4] [nM]
GUGCUCGUGUGAGGAUAUGCCGCCGUUUCGGCUGCAGAAGGUGCUACGUUACAUGAGGAUCACCCAUGUCUCUGUUGUUUCGUG | 21 | 21.4 |  | 
ACGUGGAGUCCGCAACAGAACACACAGGAUAUGAGUGGGCACAUGAGGAUCACCCAUGUUACGGAUCAGAAGGGUGUGCUCAUG | 449 | 56.3 |  | 
CCGGAGACGGGUAGCCUGACAUGAGGAUCACCCAUGUGAUCCUAGGAUAUGGAUCCUAAUUGGAUCCAGAAGGAGGUUGGCUAC | 1210 | 392 |  | 
UUAGAUUAUGAAGGAUAUGGAUCUUAUUAUUAACCAGAAGGUCAACUCAACAUGAGGAUCACCCAUGUAUAAAGGGUAUUAGUU |  |  | 134 | 132
GGAAAGUGAGGAUAUGCAUAACAAAUACAAAGAGAAACAAAGCAGAAGGCACAUGAGGAUCACCCAUGUAAACA |  |  | 24.9 | 25
UCCUCUGUAUGAGGAUAUCCGAAUACGUGAGGCGCUGCCGGCUCAUCAUCAGGAGAAGGCAUACAUGAGGAUCACCCAUGUCGA |  |  | 141 | 63.3
CGAAGUCCGUAGAAGGGUGACAUGAGGAUCACCCAUGUGCGAGCCGUGGGAGUCAGCGGCUCGCCACAGGAUAUACGGAGCACG | 30.6 | 26 |  | 
AAUUAUUUUUGAGGAUAUGGUGGUGAAACACCACCAGAAGGCGGAAUAAACAUGAGGAUCACCCAUGUGAGCCUGAUGCUUAUG |  |  | 21.3 | 40.5
AUCUGGUCCUUACGCCCACAUGAGGAUCACCCAUGUCAGGCACAGGAUAUCCCGGGAGCUUUGGUGGAGAAGGGUGCCCUUGGG |  |  | 55.6 | 100
AGCAGGUGAGGAUAUCGAUUAAGAUUAACAUUAUUAUUAAACGAGAAGGCACAUGAGGAUCACCCAUGUAAGGA |  |  | 29.9 | 41.3
AAGCAGUGUAAAUAAACUCAAAUACAUGAGGAUCACCCAUGUAAGGAUAUGCAGUGGAAUACACUGCAGAAGGUACAUCACUGC |  |  | 15.1 | 22.6
GUCCUACAUGAGGAUCACCCAUGUGAGGAUAUGUGGUUAGCUGCUAGGUAGUUAGUAUGCAGAAGGUACGUGAU |  |  | 40.4 | 41.9
UGUUGGAGCAGAGGAUAUACAUGAGGAUCACCCAUGUAAUAAAGUGAAGCCUGGAAACAGGCAAUGUAGAAGGCUGCUCCGACA |  |  | 10.1 | 73.6
GAGAAGUGAGGAUAUGCUGCUCGUCACUUGCGUGAUGAGUAGCAGAAGGCACAUGAGGAUCACCCAUGUAAAGG |  |  | 133 | 244
AGUGUCAUCGAGAAGGCCUUGACAUGAGGAUCACCCAUGUUGUAACAUGGGAGGAUAUCGAUGAUACAGCUACGUUUCGUAGCA | 625 | 47.3 |  | 
GUAGAGUAGUGAGGAUAUACGAGCACGAUAGUGCGGCGAUCCAAUAAUACAUGAGGAUCACCCAUGUAGAAGGCACUUCUCUAC |  |  | 7.43 | 81.2
GUCACUAGAGGAUAUACAAUGGUAUAUGAUCCUAGAGACAUACAUGAGGAUCACCCAUGUAGAAGGCUAGUAUU |  |  | 64.6 | 43.5
AUGUUUCAUGUAGGAUAUGCAUACUGUUAGUAUGCAGAAGGACAUGAGGAUCACCCAUGUAUAUUAUCAUUACAUAUCAUACAU |  |  | 60.4 | 492
AGUCGGAGCAGAGGAUAUACAUGAGGAUCACCCAUGUAAAUGGAAUAAGCCUGGAAACAGGCAAUGUAGAAGGCUGCUCCGACA |  |  | 75 | 716
UUCAUGUGAGGAUAUGCGGCACCAGGCAAGCCUAGUGCUGAGCAGAAGGCACAUGAGGAUCACCCAUGUGCUCC |  |  | 29.3 | 72.2
GACUUGUCAGGAUAUCUUACAUUUGCAUCUUAGUUACCAUUGGAGAAGGGACAUGAGGAUCACCCAUGUUUGGU |  |  | 35.1 | 34.4
UUCAUCAAUGAAGGAUAUCUAUGUCCAACAUGAGGAUCACCCAUGUUGAGGAUCACCUAUGUGUAGGAGAAGGUUAAUAUAACU | 7.98 | 6.38 |  | 
AGUCGGAGCAGAGGAUAUAUACAUGAGGAUCACCCAUGUAAAGAUCAAAGCAGGAAACUGCAAGUAUAGAAGGCUGCUCCGACA |  |  | 108 | 231
GGUAGCAACACAGGAUAUGCUAUCCUUUGGGUAGCAGAAGGGUGAAACAUGAGGAUCACCCAUGUGCUGCCAGGGCGUGAGCCC | 1800 | 136 |  | 

Sequence | apparent Kd [1] [nM] | apparent Kd [2] [nM] | apparent Kd [3] [nM] | apparent Kd [4] [nM]
GCGUAACAUGAGGAUCACCCAUGUACCCGAGAAUUCGGGUCUAGAAGGGUGACCGGUCGUUUGGCACAGGAUAUAGACGUUGUG | 30.7 | 11.3 |  | 
UCAGGCUUCGAGAAGGACAUGAGGAUCACCCAUGUUAGUGUGAAGCAGCCGUGAGGCUGCAUCAUGUAGGAUAUCGGAGUCUGC |  |  | 25.5 | 189
GCCAUCGGGUGAGGAUAUAAAAUUAUAAUUAAAUUAGAAGGCACCUCAUAAGACAUGAGGAUCACCCAUGUAGUUAAGAUGGCA | 87.6 | 29.5 |  | 
GGUUGACAAAGUCAACCUUAACGAACAUGAGGAUCACCCAUGUAGGAUAUGCUACUCAAAGAGUAGCAGAAGGACAUGUGCCUU |  |  | 33 | 278
GCUGUCGCAUGAGGAUAUGGUCAGCUUUGCUGACCAGAAGGCAUGUCAAUAGACAUGAGGAUCACCCAUGUAGUAAAGGCGGCU | 380 | 37.8 |  | 
UAAUAAAACGAUCGGCGAUCCAAACAUGAGGAUCACCCAUGUAGAAGGGACUCUACAAAGUAGAGUCAGGAUAUACGAGAUCGA |  |  | 11.9 | 208
UAUGAGCGAGGAUAUGCUUGGGACUGUCGGAAUGUGGCGGGACAUGAGGAUCACCCAUGUAGAAGGCGCGAGCG |  |  | 95.1 | 212
GUACAGAUCACAGGAUAUCACGUCGUUUAGACGUGAGAAGGGUGAUCACACAUGAAUAUUAAUACAUGAGGAUCACCCAUGUAC | 36 | 97.7 |  | 
GUUACAUGAGGAUCACCCAUGUAUGUGUGGGAGUAAGUGUCUUAGGAUAUCUAUUAUUUAAUUUAAGAGAAGGAAGAUUGUUGU | 118 | 133 |  | 
CGCAACUCAGAUCUUUUGAACAUGAGGAUCACCCAUGUAUUGAGAAGGAGGAAGAAGAGAGAUUCCUAGGAUAUCAGAGUUGCG |  |  | 5.95 | 5.81
CGCUCAAUUACUUUGAAUAGAAUCAGAAGGCGUUACAUGAGGAUCACCCAUGUUAUGACGUGUAACGAGGAUAUGAAUUGAGCG |  |  | 7.18 | 30.5
CGAUGGCAUGUAGGAUAUCGAGCUCAAAGAGCUCGAGAAGGACAUGAGGAUCACCCAUGUCGUCACAGACAGUGACGGCUAUCG |  |  | 24.4 | 133
GGUCGGAGCAGAGGAUAUACAUGAGGAUCACCCAUGUAAUAAAGUGAAGCCUGGAAACAGGCAAUGUAGAAGGCUGCUCCGACA |  |  | 10.8 | 70.6
GUACAGUAGUGAGGAUAUACGAGAUCGAUAGAUCGGCGAUCCAUAUAUACAUGAGGAUCACCCAUGUAGAAGGCACUUCUGUAC |  |  | 7.7 | 104
GUAGCAUACCGAGGAUAUUCAUAUCGGAAACGAACAUGAGGAUCACCCAUGUGGCGAAAGCCUUGGGAGAAGGCGGAAUGCUAC | 589 | 24.5 |  | 
AGGAAGUGAGGAUAUGCAGUGGCUUGUAGACGCAAGCACUUGUAGAAGGCACAUGAGGAUCACCCAUGUUUAAA |  |  | 30.8 | 37.3
AGUCGGAGCAGAGGAUAUACAUGAGGAUCACCCAUGUAAUAAAGUGAAGCUUGGAAACAGGCAAUGUAGAAGGCUGCUCCGACA |  |  | 11.3 | 68.6
GCUUGUAGAGGAUAUACAAGGGCCCAAGCGGCGAGAGCCGCACAUGAGGAUCACCCAUGUAGAAGGCUACUAUA |  |  | 192 | 499
CGAUGAGGUGUGAGGAUAUCGUGUUCGAAAGAACGUGAGAAGGCACAUGAGGAUCACCCAUGUCAACCUUGUCG |  |  | 17.3 | 15.6
GCACGGAGUGUAGGAUAUUAGUGCGAUUAGCACUGAGAAGGACAUGAGGAUCACCCAUGUUCCUCAAUAACAUACCUUCCGUGC |  |  | 13.8 | 10.6
CAUCUGUCAGGAUAUAUGCGAGGGCCACGAAGCGGCCCUUCAUAGAAGGGACAUGAGGAUCACCCAUGUAGAUC |  |  | 461 | 310
UACACUACUGAGAAGGGAUACAUAUAAUUUUAGUCAGGAUAUCGAUACAGUGCAGCAUGAGGACAUGAGGAUCACCCAUGUAUU | 22.3 | 14.6 |  | 
UGUGCGUAUGUGAGGAUAUGCUGGUCCUUGGAUCGGCAGAAGGCACAUGAGGAUCACCCAUGUGGUGUCGUUCU |  |  | 389 | 24.8
CCAUGGUGGGCAGGAUAUCGUCCAGCUUGCGGACGAGAAGGGCUCAAACAUGAGGAUCACCCAUGUGAAGAGCGGGUUGUCCAA |  |  | 24.6 | 146
